Broadly, the Ki is the equilibrium dissociation constant of an inhibitor or competing ligand from its target. Low values mean tighter binding, high ones weaker binding. Usually pA2 stands for the negative logarithm of the molar antagonist concentration that doubles the agonist concentration needed for the same response. A word on the inhibition: it is how much of the control response was suppressed.

Consider six molecules from ChEMBL document CHEMBL2150980 (Eur J Med Chem, 2012).

Assay [1] has as its target T1, Alpha-1D adrenergic receptor (Homo sapiens, UniProt P25100).
T1 sequence (P25100 whole entry): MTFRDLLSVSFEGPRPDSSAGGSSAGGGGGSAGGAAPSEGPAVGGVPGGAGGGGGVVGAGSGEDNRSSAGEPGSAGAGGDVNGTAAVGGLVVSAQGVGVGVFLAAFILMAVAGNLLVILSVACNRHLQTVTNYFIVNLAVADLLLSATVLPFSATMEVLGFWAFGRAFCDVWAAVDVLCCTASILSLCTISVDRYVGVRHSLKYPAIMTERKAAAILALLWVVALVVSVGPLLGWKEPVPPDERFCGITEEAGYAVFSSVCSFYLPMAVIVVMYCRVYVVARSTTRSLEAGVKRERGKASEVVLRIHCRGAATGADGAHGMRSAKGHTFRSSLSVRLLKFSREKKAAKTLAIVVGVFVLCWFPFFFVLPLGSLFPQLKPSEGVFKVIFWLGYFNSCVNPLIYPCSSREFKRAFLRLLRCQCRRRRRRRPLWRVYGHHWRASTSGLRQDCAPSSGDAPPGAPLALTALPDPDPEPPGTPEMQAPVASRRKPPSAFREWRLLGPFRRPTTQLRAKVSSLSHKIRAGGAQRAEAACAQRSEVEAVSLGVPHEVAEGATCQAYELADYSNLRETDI
The assay can be described thus: Displacement of [3H]prazosin from human cloned alpha1D adrenoceptor expressed in CHO cell membranes after 30 mins by liquid scintillation counter. (In general: Loss of bound radioactivity is the signal in a displacement assay; it reports binding, not function.)

The target of assay [2] is T2, Alpha-1B adrenergic receptor (Homo sapiens, UniProt P35368).
T2 sequence (P35368 whole entry): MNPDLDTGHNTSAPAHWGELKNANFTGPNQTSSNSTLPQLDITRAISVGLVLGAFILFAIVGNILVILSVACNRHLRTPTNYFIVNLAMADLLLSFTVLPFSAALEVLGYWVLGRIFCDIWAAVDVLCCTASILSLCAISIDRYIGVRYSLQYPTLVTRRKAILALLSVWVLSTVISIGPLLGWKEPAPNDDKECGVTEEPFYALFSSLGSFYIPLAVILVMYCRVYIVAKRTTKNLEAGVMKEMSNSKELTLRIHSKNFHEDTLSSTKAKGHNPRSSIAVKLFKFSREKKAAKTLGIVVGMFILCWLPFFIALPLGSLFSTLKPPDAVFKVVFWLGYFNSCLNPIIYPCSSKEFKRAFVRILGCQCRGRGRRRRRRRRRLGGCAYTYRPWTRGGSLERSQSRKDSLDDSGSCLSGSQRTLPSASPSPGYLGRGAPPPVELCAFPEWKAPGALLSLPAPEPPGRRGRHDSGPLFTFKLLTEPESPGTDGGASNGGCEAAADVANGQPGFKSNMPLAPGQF
Kind of assay: Displacement of [3H]prazosin from human cloned alpha1B adrenoceptor expressed in CHO cell membranes after 30 mins by liquid scintillation counter.

In assay [3] the target is T3, 5-hydroxytryptamine receptor 1A (Rattus norvegicus, UniProt P19327).
T3 sequence (P19327 whole entry): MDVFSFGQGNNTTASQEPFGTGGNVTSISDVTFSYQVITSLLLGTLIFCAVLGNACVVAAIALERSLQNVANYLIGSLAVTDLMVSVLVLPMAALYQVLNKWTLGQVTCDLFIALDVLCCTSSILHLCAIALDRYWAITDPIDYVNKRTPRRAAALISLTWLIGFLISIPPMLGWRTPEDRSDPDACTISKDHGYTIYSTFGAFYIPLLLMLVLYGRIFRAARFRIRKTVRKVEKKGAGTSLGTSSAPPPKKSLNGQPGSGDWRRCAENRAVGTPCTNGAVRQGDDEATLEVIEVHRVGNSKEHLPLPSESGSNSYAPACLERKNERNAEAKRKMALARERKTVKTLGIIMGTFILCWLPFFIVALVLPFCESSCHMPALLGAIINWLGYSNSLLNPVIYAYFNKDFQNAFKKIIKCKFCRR
Kind of assay: Displacement of [3H]-8-OH-DPAT from 5-HT1A receptor in rat hippocampal membranes after 30 mins by liquid scintillation counting. Type of assay: cell membranes, Hippocampus, Membrane. A digest of the protocol: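 Crude rat hippocampal membranes in Tris-HCl 50 mM, pH 7.7, with pargyline and 4 mM CaCl2. […] Stopped by GF/B filtration, then scintillation counting. Ki from IC50 via Cheng–Prusoff; ≥3 experiments in triplicate.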

Assay [4] has as its target T4, Alpha-1A adrenergic receptor (Homo sapiens, UniProt P35348).
T4 sequence (P35348 whole entry): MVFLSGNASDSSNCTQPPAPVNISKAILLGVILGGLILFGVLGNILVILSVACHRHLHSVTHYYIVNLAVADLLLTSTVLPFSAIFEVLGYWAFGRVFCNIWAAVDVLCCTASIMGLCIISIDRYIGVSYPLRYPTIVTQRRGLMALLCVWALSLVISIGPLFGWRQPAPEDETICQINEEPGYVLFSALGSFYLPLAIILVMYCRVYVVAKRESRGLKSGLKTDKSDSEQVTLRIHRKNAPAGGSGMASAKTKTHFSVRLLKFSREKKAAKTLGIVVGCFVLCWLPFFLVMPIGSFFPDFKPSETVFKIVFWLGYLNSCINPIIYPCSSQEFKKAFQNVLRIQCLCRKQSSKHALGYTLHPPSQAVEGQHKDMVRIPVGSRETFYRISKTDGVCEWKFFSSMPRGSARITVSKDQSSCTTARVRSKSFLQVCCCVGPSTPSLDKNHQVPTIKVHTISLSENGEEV
The assay can be described thus: Displacement of [3H]prazosin from human cloned alpha1A adrenoceptor expressed in CHO cell membranes after 30 mins by liquid scintillation counter. A digest of the protocol:
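Membranes incubated 30 min at 25 °C with 0.5 nM [3H]-prazosin ± compound (0.3–1000 nM) in 50 mM buffer, pH 7.7, containing pargyline and 0.1% ascorbic acid. Unlabelled prazosin defined nonspecific binding. GF/B filtration, scintillation counting.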

Assay [5] concerns the target T5, Adrenergic receptor alpha-2 (Rattus norvegicus, UniProt P22086+P19328+P22909).
T5 sequence (P22086 whole entry): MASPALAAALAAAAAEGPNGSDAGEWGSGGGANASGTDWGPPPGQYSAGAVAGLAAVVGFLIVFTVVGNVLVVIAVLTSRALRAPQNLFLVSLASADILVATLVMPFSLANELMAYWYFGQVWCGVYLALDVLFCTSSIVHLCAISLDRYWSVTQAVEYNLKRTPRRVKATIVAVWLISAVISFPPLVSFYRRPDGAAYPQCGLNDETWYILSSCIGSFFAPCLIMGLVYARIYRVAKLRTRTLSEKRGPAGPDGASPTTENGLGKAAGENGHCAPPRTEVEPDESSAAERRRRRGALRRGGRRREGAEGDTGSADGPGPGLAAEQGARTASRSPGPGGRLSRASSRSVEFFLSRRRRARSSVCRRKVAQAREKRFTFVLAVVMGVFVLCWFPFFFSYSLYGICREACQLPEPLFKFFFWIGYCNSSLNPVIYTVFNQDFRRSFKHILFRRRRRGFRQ
T5 sequence (P19328 whole entry): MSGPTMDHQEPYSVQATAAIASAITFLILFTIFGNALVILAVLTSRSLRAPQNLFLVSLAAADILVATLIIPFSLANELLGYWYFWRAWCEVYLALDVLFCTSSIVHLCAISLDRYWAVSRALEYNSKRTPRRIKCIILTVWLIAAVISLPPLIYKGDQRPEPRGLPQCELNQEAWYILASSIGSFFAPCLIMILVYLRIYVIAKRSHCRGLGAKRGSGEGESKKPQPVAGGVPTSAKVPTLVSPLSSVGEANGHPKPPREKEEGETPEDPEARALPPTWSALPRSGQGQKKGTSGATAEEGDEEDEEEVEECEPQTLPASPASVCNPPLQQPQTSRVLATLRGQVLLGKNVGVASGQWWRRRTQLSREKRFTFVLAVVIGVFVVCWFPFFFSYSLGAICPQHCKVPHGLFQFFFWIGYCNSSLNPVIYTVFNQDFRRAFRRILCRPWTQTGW
T5 sequence (P22909 whole entry): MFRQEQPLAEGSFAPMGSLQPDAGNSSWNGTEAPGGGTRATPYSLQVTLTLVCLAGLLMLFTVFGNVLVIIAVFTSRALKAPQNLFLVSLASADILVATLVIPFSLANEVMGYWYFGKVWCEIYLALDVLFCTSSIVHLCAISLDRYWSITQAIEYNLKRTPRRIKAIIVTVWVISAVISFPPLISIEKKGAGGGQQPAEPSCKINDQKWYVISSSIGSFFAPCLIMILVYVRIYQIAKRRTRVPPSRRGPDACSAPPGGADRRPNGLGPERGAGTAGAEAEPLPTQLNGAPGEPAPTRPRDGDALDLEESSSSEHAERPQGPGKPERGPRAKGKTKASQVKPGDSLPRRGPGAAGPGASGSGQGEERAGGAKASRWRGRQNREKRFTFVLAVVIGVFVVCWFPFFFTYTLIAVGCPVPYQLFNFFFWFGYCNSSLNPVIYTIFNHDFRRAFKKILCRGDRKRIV
The assay can be described thus: Antagonist activity at alpha2 adrenoceptor in Sprague-Dawley rat prostatic vas deferens assessed as suppression of clonidine-mediated inhibition of twitch response after 30 mins. Type of assay: functional, tissue-based. Summed up:
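Prostatic vas deferens segments (1.5–2 cm) in Krebs at 37 °C, field-stimulated at 0.1 Hz with 3 ms square pulses, 20–40 V. Equilibrated 1 h at 0.35 g resting tension.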

Assay [6] has as its target T6, Alpha-1A adrenergic receptor (Cavia porcellus) (UniProt Q9WU25).
T6 sequence (whole entry): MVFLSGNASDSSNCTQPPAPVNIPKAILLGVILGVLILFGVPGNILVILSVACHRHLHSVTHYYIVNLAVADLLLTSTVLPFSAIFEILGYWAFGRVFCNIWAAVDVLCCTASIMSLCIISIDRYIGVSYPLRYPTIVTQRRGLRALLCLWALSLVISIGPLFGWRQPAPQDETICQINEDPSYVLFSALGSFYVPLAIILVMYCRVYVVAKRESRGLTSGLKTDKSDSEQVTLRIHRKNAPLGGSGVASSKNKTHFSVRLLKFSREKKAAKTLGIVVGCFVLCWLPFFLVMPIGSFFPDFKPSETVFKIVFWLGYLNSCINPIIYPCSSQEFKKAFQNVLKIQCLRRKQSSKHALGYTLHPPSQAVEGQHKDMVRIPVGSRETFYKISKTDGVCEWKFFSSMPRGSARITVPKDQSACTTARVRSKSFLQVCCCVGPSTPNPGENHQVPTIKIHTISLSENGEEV
Kind of assay: Inverse agonist activity at alpha1A adrenoceptor in guinea pig thoracic aorta assessed as inhibition of ca2+-induced IRT at 10 nM after 30 mins. Type of assay: functional, tissue-based. Summed up: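 Tissue in Krebs equilibrated 1 h at 1 g, then given a single (−)-noradrenaline dose. Washed 1 h in Ca2+-free Krebs with 0.1 mM EDTA, with agonist reapplied until no contraction (internal Ca2+ stores depleted). Antagonist 10 nM for 30 min, then Ca2+ 1.8 mM added. Result is % decrease versus IRT without any agent; mean ± SE, 4–7 experiments.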

Turning to `COc1cccc(OC)c1OCCNC[C@@H]1COc2cccc(OC)c2O1`, the Ki in assay [1] was 16.6 nM; in assay [2] it was 79.4 nM; in assay [3] it was 12.9 nM; in assay [4], 16.6 nM.
Turning to `COc1cccc(OC)c1OCCNC[C@@H]1COc2c(OC)cccc2O1`, the Ki in assay [1] was 263 nM; in assay [2] it was 646 nM; in assay [3], 123 nM; in assay [4] it was 813 nM.
With `COc1cccc(OC)c1OCCNC[C@@H]1COc2cccc(F)c2O1`, the Ki in assay [1] is 7.41 nM; in assay [2], 102 nM; in assay [3], 31.6 nM; in assay [4], 18.2 nM.
Regarding `COc1cccc(OC)c1OCCNC[C@H]1COc2ccccc2O1.Cl`, the pA2 in assay [5] is 6.92. The inhibition in assay [6] is 84%.
For `COc1cccc(OC)c1OCCNC[C@@H]1COc2cccc(Cl)c2O1`, the inhibition constant (Ki) in assay [1] is 3.98 nM; in assay [2], 33.9 nM; in assay [3], 17.4 nM; in assay [4] it was 5.62 nM.
`COc1cccc(OC)c1OCCNC[C@@H]1COc2cccc(O)c2O1`: the Ki in assay [1] was 324 nM; in assay [2], 398 nM; in assay [3] it was 17.4 nM; in assay [4], 66.1 nM.
